# Columns and labels:
# Plasmodium falciparum = test: Antiplasmodial activity against chloroquine-resistant Plasmodium falciparum K1 infected in human erythrocytes measured after 72 hrs Malstat/NBT reagent based assay; format: functional, organism-based; settings: K1, 72 h
# How it was run: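 Infected human red blood cells (1% parasitaemia, 2% haematocrit) incubated 72 h with compound, then frozen at -20 °C. Growth read by Malstat: haemolysate with Malstat reagent 15 min RT, then NBT/PES 2 h RT in dark, absorbance at 655 nm. Chloroquine positive control. IC50 reported.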
# MRC5 = test: Cytotoxicity against human MRC5 cells after 24 hrs by resazurin dye based assay; format: cell-based; settings: MRC5, 24 h
# How it was run: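 MRC-5 human lung fibroblasts were grown in DMEM with 10% heat-inactivated FCS at 37 °C, 5% CO2. Cells were seeded at 4 x 10^4 per well and allowed to recover for at least 24 h, then exposed for 24 h to a two-fold dilution series (128 to 0.5 µM final). Cells were PBS-washed and incubated with resazurin for 3 h, and fluorescence was read at 560/590 nm. Tamoxifen served as positive control.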
# [1] = tested on: Mycobacterium tuberculosis; test: Antitubercular activity against Mycobacterium tuberculosis H37Rv after 7 days by Resazurin microtitre assay; format: functional; settings: 168 h
# How it was run: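 Resazurin microtiter assay with M. tuberculosis H37Rv in Middlebrook 7H9 + 10% OADC + 0.5% glycerol + 0.1% casitone. Two-fold dilutions, final 50 to 3.12 µM. Inoculum from LJ subculture at McFarland 1, diluted 1:10. 7 days at 37 °C, normal atmosphere, then resazurin overnight. MIC is the lowest concentration preventing the blue-to-pink change, read visually.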
# [2] = Toxicity in Swiss mouse infected with Plasmodium berghei ANKA assessed as change in body weight at 10 mg/kg, ip administered once daily for 5 days measured on 7 days post infection (reference value: 89%); format: organism-based; settings: in vivo, 168 h
# Plasmodium berghei [3] = test: Antimalarial activity against Plasmodium berghei ANKA infected in Swiss mouse assessed as mean survival days at 10 mg/kg, ip administered once daily for 5 days (reference value: 11.2 day); format: functional
# [4] = Toxicity in Swiss mouse infected with Plasmodium berghei ANKA assessed as change in body weight at 10 mg/kg, ip administered once daily for 5 days measured on 11 days post infection (reference value: 81%); format: organism-based; settings: in vivo, 264 h
# [5] = Toxicity in Swiss mouse infected with Plasmodium berghei ANKA assessed as change in body weight at 10 mg/kg, ip administered once daily for 5 days measured on 4 days post infection (reference value: 100%); format: organism-based; settings: in vivo, 96 h
# Plasmodium berghei [6] = test: Antimalarial activity against Plasmodium berghei ANKA infected in Swiss mouse assessed as suppression of parasitaemia at 10 mg/kg, ip administered once daily for 5 days measured on 4 days post infection by flow cytometry relative to control; format: functional
# How it was run: (§1)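 Mice infected with P. berghei GFP ANKA strain were dosed intraperitoneally once daily for 5 consecutive days, at 50 mg/kg for test compounds or 10 mg/kg for chloroquine as the reference. Parasitemia was measured in surviving animals on days 4, 7, 11 and 14 post infection by flow cytometry, using 10 μL blood in 2000 μL PBS. Percent reduction was calculated against vehicle-treated infected controls.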
# Plasmodium berghei [7] = test: Antimalarial activity against Plasmodium berghei ANKA infected in Swiss mouse assessed as parasitaemia at 10 mg/kg, ip administered once daily for 5 days measured on 7 days post infection by flow cytometry (reference value: 19%); format: functional; how it was run: as §1
# Plasmodium berghei [8] = test: Antimalarial activity against Plasmodium berghei ANKA infected in Swiss mouse assessed as parasitaemia at 10 mg/kg, ip administered once daily for 5 days measured on 4 days post infection by flow cytometry (reference value: 17.1%); format: functional; how it was run: as §1
# Plasmodium berghei [9] = test: Antimalarial activity against Plasmodium berghei ANKA infected in Swiss mouse assessed as parasitaemia at 10 mg/kg, ip administered once daily for 5 days measured on 11 days post infection by flow cytometry (reference value: 44%); format: functional; how it was run: as §1
# [10] = tested on: Mycobacterium tuberculosis; test: Antitubercular activity against Mycobacterium tuberculosis H37Rv ATCC 27294 after 1 to 2 weeks; format: functional
# Plasmodium berghei [11] = test: Antimalarial activity against Plasmodium berghei ANKA infected in Swiss mouse assessed as parasitaemia at 50 mg/kg, ip administered once daily for 5 days measured on 14 days post infection by flow cytometry (reference value: 64.6%); format: functional
# [12] = Toxicity in Swiss mouse infected with Plasmodium berghei ANKA assessed as change in body weight at 50 mg/kg, ip administered once daily for 5 days measured on 14 days post infection (reference value: 75%); format: organism-based; settings: in vivo, 336 h
# Plasmodium berghei [13] = test: Antimalarial activity against Plasmodium berghei ANKA infected in Swiss mouse assessed as suppression of parasitaemia at 50 mg/kg, ip administered once daily for […] measured on 4 days post infection by flow cytometry relative to control; format: functional
# [14] = Toxicity in Swiss mouse infected with Plasmodium berghei ANKA assessed as change in body weight at 50 mg/kg, ip administered once daily for 5 days measured on 11 days post infection (reference value: 81%); format: organism-based; settings: in vivo, 264 h
# Plasmodium berghei [15] = test: Antimalarial activity against Plasmodium berghei ANKA infected in Swiss mouse assessed as parasitaemia at 50 mg/kg, ip administered once daily for 5 days measured on 4 days post infection by flow cytometry (reference value: 17.1%); format: functional; how it was run: as §1
# Plasmodium berghei [16] = test: Antimalarial activity against Plasmodium berghei ANKA infected in Swiss mouse assessed as parasitaemia at 50 mg/kg, ip administered once daily for 5 days measured on 7 days post infection by flow cytometry (reference value: 19%); format: functional; how it was run: as §1
# [17] = Toxicity in Swiss mouse infected with Plasmodium berghei ANKA assessed as change in body weight at 50 mg/kg, ip administered once daily for 5 days measured on 4 days post infection (reference value: 100%); format: organism-based; settings: in vivo, 96 h
# Plasmodium berghei [18] = test: Antimalarial activity against Plasmodium berghei ANKA infected in Swiss mouse assessed as parasitaemia at 50 mg/kg, ip administered once daily for 5 days measured on 11 days post infection by flow cytometry (reference value: 44%); format: functional; how it was run: as §1
# [19] = Toxicity in Swiss mouse infected with Plasmodium berghei ANKA assessed as change in body weight at 50 mg/kg, ip administered once daily for 5 days measured on 7 days post infection (reference value: 89%); format: organism-based; settings: in vivo, 168 h
# Plasmodium berghei [20] = test: Antimalarial activity against Plasmodium berghei ANKA infected in Swiss mouse assessed as mean survival days at 50 mg/kg, ip administered once daily for 5 days (reference value: 11.2 day); format: functional
Structure (SMILES),IC50 (Plasmodium falciparum) [µM],IC50 (MRC5) [µM],MIC [1] [µM],also measured
CC(C)C[C@H](NP(=O)(CCCC(=O)N(C)O)N[C@@H](CC(C)C)C(=O)OC1CCCCC1)C(=O)OC1CCCCC1,4.56,7.65,> 50,–
CCOC(=O)[C@@H]1CCCN1P(=O)(CCCC(=O)N(C)O)N1CCC[C@H]1C(=O)OCC,10.2,> 64,> 50,–
CCN(CC)CCCC(C)Nc1ccnc2cc(Cl)ccc12 (stereo not given) [CHLOROQUINE],–,–,–,Activity [2]: 101%; MSD (Plasmodium berghei [3]): 14 days; Activity [4]: 101%; Activity [5]: 99%; Activity (Plasmodium berghei [6]): 98.6%; Activity (Plasmodium berghei [7]): 0.6%; Activity (Plasmodium berghei [8]): 0.2%; Activity (Plasmodium berghei [9]): 11.9%
CCOC(=O)[C@H](CC(C)C)NP(=O)(CCCC(=O)N(C)O)N[C@@H](CC(C)C)C(=O)OCC,3.91,> 64,50,–
CCOC(=O)[C@@H](N)Cc1ccc(OP(=O)(CCCC(=O)N(C)O)Oc2ccc(C[C@H](N)C(=O)OCC)cc2)cc1,0.23,> 64,> 50,–
COC(=O)[C@H](CC(C)C)NP(=O)(CCCC(=O)N(C)O)N[C@@H](CC(C)C)C(=O)OC,1.76,> 64,> 50,–
CC(=O)N(CCCP(=O)(OCOC(=O)OC(C)(C)C)OCOC(=O)OC(C)(C)C)OCc1ccc(-c2ccccc2)cc1,–,–,–,MIC [10]: 5.3 to 21 µM
CC(C)OC(=O)OCOP(=O)(CCCC(=O)N(C)O)OCOC(=O)OC(C)C,–,–,–,Activity (Plasmodium berghei [11]): 16.4%; Activity [12]: 100%; Activity (Plasmodium berghei [13]): 99%; Activity [14]: 105%; Activity (Plasmodium berghei [15]): 0.2%; Activity (Plasmodium berghei [16]): 0.04%; Activity [17]: 104%; Activity (Plasmodium berghei [18]): 3.7%; Activity [19]: 105%; MSD (Plasmodium berghei [20]): 15.3 days
CC(C)C[C@H](NP(=O)(CCCC(=O)N(C)O)N[C@@H](CC(C)C)C(=O)OC(C)C)C(=O)OC(C)C,4.97,> 64,> 50,–
CCOC(=O)[C@H](C)NP(=O)(CCCC(=O)N(C)O)N[C@@H](C)C(=O)OCC,5.06,> 64,20,–
CC(C)C[C@H](NP(=O)(CCCC(=O)N(C)O)N[C@@H](CC(C)C)C(=O)OCc1ccccc1)C(=O)OCc1ccccc1,2.02,7.94,> 50,–
CCOC(=O)[C@@H](NP(=O)(CCCC(=O)N(C)O)N[C@H](C(=O)OCC)C(C)C)C(C)C,12.7,> 64,> 50,–
CCOC(=O)[C@H](C)NP(=O)(N[C@@H](C)C(=O)OCC)C(CCC(=O)N(C)O)c1ccc(Cl)c(Cl)c1 (stereo not given in full),> 36.6,> 64,> 50,–
CCOC(=O)[C@H](Cc1ccc(OP(=O)(Oc2ccc(C[C@H](NC(C)=O)C(=O)OCC)cc2)C(CCC(=O)N(C)O)c2ccc(Cl)c(Cl)c2)cc1)NC(C)=O (stereo not given in full),> 41.1,36.9,> 50,–
CCOC(=O)[C@H](CCCCN)NP(=O)(CCCC(=O)N(C)O)N[C@@H](CCCCN)C(=O)OCC,0.96,> 64,> 50,Activity (Plasmodium berghei [13]): 0.6%; Activity [14]: 67%; Activity (Plasmodium berghei [15]): 17.1%; Activity (Plasmodium berghei [16]): 30.1%; Activity [17]: 99%; Activity (Plasmodium berghei [18]): 34.7%; Activity [19]: 79%; MSD (Plasmodium berghei [20]): 8.7 days
CCOC(=O)[C@H](Cc1ccc(OP(=O)(CCCC(=O)N(C)O)Oc2ccc(C[C@H](NC(C)=O)C(=O)OCC)cc2)cc1)NC(C)=O,0.31,> 64,> 50,Activity (Plasmodium berghei [11]): 32.6%; Activity [12]: 69%; Activity (Plasmodium berghei [13]): 82%; Activity [14]: 86%; Activity (Plasmodium berghei [15]): 3%; Activity (Plasmodium berghei [16]): 6.5%; Activity [17]: 102%; Activity (Plasmodium berghei [18]): 29.2%; Activity [19]: 104%; MSD (Plasmodium berghei [20]): 12.7 days
CCOC(=O)[C@@H](NP(=O)(CCCC(=O)N(C)O)N[C@H](C(=O)OCC)[C@@H](C)CC)[C@@H](C)CC,2,> 64,> 50,–
CCOC(=O)[C@H](Cc1ccccc1)NP(=O)(CCCC(=O)N(C)O)N[C@@H](Cc1ccccc1)C(=O)OCC,4.71,> 64,> 50,–
CCCCCOC(=O)[C@H](CC(C)C)NP(=O)(CCCC(=O)N(C)O)N[C@@H](CC(C)C)C(=O)OCCCCC,2.37,7.46,> 50,–

# — ChEMBL document CHEMBL4422657, “Amino acid based prodrugs of a fosmidomycin surrogate as antimalarial and antitubercular agents” (Bioorg Med Chem, 2019)
